Experimental findings from publication PMC4134686 (Journal of the American Chemical Society, 2013) are described below.

Holding throughout (assay): isothermal titration calorimetry
Holding throughout (assay type): binding
A general note: In ITC the heat of successive injections is recorded.

The target in assay [1] is BsSecA (Bacillus subtilis, UniProt P28366, E208Q). The gist of the method: (§1)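 Full-length native-sequence SecA purified by ion-exchange, hydrophobic and gel-filtration chromatography, then dialysed >18 h against TKM (50 mM Tris-HCl pH 8.0, 50 mM KCl, 5 mM MgCl₂) with 3 buffer changes. Mg-ADP dissolved in final dialysate and titrated at 25 °C into 20 μM WT BsSecA, 30 μM E208Q BsSecA or 10 μM WT EcSecA.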

For another assay, the target named is EcSecA (Escherichia coli, UniProt P10408). Put shortly:
as §1

Assay [2] has as its target BsSecA (Bacillus subtilis, UniProt P28366). The gist of the method:
as §1

For orientation: Kd means the concentration at which binding is half-saturated. A lower Kd goes with higher affinity. On to `Nc1ncnc2c1ncn2[C@@H]1O[C@H](COP(=O)(O)OP(=O)(O)O)[C@@H](O)[C@H]1O` [Mg-ADP], for which the dissociation constant (Kd) at BsSecA [1] amounted to 7700 ± 300 nM; at EcSecA, 62 ± 4 nM; on BsSecA [2], 180 ± 10 nM.
